{"source": "ChEMBL document CHEMBL4422637", "about": "“Identification of dual role of piperazine-linked phenyl cyclopropyl methanone as positive allosteric modulator of 5-HT2C and negative allosteric modulator of 5-HT2B receptors” (Eur J Med Chem, 2019)", "key": {"[1]": {"biological_target": "T1, 5-hydroxytryptamine receptor 2C (Homo sapiens) (UniProt P28335)", "T1 sequence (whole entry)": "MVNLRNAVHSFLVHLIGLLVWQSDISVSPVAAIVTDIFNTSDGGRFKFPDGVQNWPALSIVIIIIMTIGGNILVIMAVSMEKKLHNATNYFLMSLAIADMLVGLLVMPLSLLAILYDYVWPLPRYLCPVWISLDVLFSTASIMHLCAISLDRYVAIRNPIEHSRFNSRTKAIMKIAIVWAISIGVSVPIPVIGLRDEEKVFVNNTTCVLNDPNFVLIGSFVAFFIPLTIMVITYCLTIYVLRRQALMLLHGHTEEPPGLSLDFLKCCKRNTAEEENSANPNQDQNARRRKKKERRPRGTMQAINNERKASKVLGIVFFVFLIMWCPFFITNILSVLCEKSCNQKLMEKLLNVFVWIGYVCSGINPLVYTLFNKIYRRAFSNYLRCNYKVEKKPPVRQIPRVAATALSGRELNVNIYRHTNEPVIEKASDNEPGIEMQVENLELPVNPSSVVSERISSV", "assay": "Positive allosteric modulation of 5HT2C receptor (unknown origin) expressed in HEK293 cells co-expressing NFAT-RE assessed as increase in serotonin-induced reponse at 1 uM after 6 to 12 hrs by Bright-Glo luciferase reporter gene assay relative to serotonin", "assay_type": "cell-based", "how_it_was_run": "(§1)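 Transiently co-transfected HEK293T cells expressing 5-HT2A, 5-HT2B or 5-HT2C with NFAT-RE luciferase, 50,000 cells/well. Test compound added first at 10 µM, 1 µM or 100 nM, in triplicate. A 5-HT concentration-response (10 µM to 0.01 nM) followed, then 6-12 h incubation. Bright-Glo luminescence was fitted by non-linear regression, with Emax normalized to 5-HT alone (100%). n=3-4.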"}, "[2]": {"biological_target": "T1, 5-hydroxytryptamine receptor 2C (Homo sapiens)", "assay": "Positive allosteric modulation of 5HT2C receptor (unknown origin) expressed in HEK293 cells co-expressing NFAT-RE assessed as increase in serotonin-induced intracellular calcium flux at 1 uM preincubated for 15 mins followed by serotonin stimulation and measured for 120 secs by Fluo-4NW dye based fluorescence assay relative to serotonin", "assay_type": "functional, cell-based", "how_it_was_run": "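5-HT2C-transfected HEK293T cells, 50,000 cells/well, loaded with Fluo-4NW calcium dye. Compound (1 µM) preincubated 15 min. 5-HT then added at 35 µl/min and fluorescence (ex 494/em 516 nm) recorded for 120 s. Fold change was calculated against baseline from the first 5 s before ligand addition. Emax normalized to 5-HT alone.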"}, "5HT2A receptor": {"biological_target": "5HT2A receptor (Homo sapiens, UniProt P28223)", "sequence (P28223 whole entry)": "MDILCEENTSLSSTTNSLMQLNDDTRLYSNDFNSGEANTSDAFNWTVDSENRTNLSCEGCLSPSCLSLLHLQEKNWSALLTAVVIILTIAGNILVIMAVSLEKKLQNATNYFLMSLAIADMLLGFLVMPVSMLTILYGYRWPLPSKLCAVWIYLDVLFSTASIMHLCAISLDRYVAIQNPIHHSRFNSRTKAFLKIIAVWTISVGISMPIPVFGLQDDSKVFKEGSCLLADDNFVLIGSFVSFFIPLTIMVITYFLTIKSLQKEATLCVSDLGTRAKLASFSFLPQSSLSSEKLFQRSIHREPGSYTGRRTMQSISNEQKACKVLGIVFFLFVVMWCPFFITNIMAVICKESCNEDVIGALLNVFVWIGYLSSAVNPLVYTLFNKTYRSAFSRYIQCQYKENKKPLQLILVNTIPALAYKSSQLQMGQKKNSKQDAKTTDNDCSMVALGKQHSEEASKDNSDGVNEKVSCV", "assay": "Positive allosteric modulation of 5HT2A receptor (unknown origin) expressed in HEK293 cells co-expressing NFAT-RE assessed as increase in serotonin-induced reponse at 1 uM after 6 to 12 hrs by Bright-Glo luciferase reporter gene assay relative to serotonin", "assay_type": "cell-based", "conditions": "HEK293 cells expressing 5HT2A receptor and NFAT-RE reporter", "how_it_was_run": "as §1"}, "[3]": {"biological_target": "T2, 5-hydroxytryptamine receptor 2A (Homo sapiens, UniProt P28223)", "T2 sequence (P28223 whole entry)": "as above", "assay": "Agonist activity at 5HT2A receptor (unknown origin) expressed in HEK293 cells co-expressing NFAT-RE after 6 to 12 hrs by Bright-Glo luciferase reporter gene assay", "assay_type": "cell-based", "how_it_was_run": "(§2)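 HEK293T cells transiently co-transfected (PEI) with 0.1 µg/well receptor plasmid (5-HT2A, 5-HT2B or 5-HT2C) plus 0.1 µg/well NFAT-RE luciferase reporter, plated 50,000 cells/well 24 h before treatment. Compounds tested in triplicate from 10 µM down to 0.01 nM in HBSS/20 mM HEPES pH 7.4, incubated 6-12 h. Luminescence read within 5 min of Bright-Glo (1 mg/ml final). RLU fitted by non-linear regression; 5-HT Emax set to 100%.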"}, "Rattus norvegicus [4]": {"system": "Rattus norvegicus", "assay": "Induction of anorexia in Sprague-Dawley rat assessed as suppression of food intake at 2 pmol, icv measured after 24 hrs", "assay_type": "functional, organism-based", "how_it_was_run": "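Adult SD rats (150-200 g) on a 12 h light/dark cycle at 22 °C, with a cannula in the right ventricle (AP -0.9, ML -1.5, DV -3.5). Rats were food-deprived for 4 h with water available. Compound given i.c.v. at 2 pmol/rat in 2 µL, vehicle aCSF; lorcaserin 2 pmol as positive control. Weighed pellets were supplied 10 min later. Remaining food including spillage was weighed at 3, 6 and 24 h; n=4.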"}, "5HT2B receptor": {"biological_target": "5HT2B receptor (Homo sapiens, UniProt P41595)", "sequence (P41595 whole entry)": "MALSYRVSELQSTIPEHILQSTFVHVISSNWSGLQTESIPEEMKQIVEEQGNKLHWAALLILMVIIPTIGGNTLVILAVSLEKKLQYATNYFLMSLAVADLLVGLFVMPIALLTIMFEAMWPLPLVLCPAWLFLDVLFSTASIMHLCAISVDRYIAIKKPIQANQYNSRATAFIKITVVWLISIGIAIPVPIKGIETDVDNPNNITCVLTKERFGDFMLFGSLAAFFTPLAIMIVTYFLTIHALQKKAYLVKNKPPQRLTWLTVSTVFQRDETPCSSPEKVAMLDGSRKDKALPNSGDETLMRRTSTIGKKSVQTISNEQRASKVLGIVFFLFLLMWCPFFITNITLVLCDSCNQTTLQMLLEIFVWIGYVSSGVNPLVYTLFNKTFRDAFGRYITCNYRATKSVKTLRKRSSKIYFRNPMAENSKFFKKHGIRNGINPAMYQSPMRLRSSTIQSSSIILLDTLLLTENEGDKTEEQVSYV", "assay": "Positive allosteric modulation of 5HT2B receptor (unknown origin) expressed in HEK293 cells co-expressing NFAT-RE assessed as increase in serotonin-induced reponse at 1 uM after 6 to 12 hrs by Bright-Glo luciferase reporter gene assay relative to serotonin", "assay_type": "cell-based", "conditions": "HEK293 cells expressing 5HT2B receptor and NFAT-RE reporter", "how_it_was_run": "as §1"}, "Rattus norvegicus [5]": {"system": "Rattus norvegicus", "assay": "Induction of anorexia in Sprague-Dawley rat assessed as suppression of food intake at 2 pmol, icv measured after 3 to 6 hrs", "assay_type": "functional, organism-based", "how_it_was_run": "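Adult SD rats (150-200 g) on a 12 h light/dark cycle at 22 °C, cannulated in the right ventricle. Rats were fasted 4 h with free access to water, then dosed i.c.v. with 2 pmol/rat (2 µL) in aCSF vehicle; lorcaserin 2 pmol/rat served as positive control. Weighed pellets were given 10 min later, and remaining food plus spillage was weighed at 3, 6 and 24 h; n=4.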"}, "[6]": {"biological_target": "T3, 5-hydroxytryptamine receptor 2B (Homo sapiens, UniProt P41595)", "T3 sequence (P41595 whole entry)": "as above", "assay": "Agonist activity at 5HT2B receptor (unknown origin) expressed in HEK293 cells co-expressing NFAT-RE after 6 to 12 hrs by Bright-Glo luciferase reporter gene assay", "assay_type": "cell-based", "how_it_was_run": "as §2"}, "[7]": {"biological_target": "T1, 5-hydroxytryptamine receptor 2C (Homo sapiens)", "assay": "Agonist activity at 5HT2C receptor (unknown origin) expressed in HEK293 cells co-expressing NFAT-RE at 10 uM after 6 to 12 hrs by Bright-Glo luciferase reporter gene assay", "assay_type": "cell-based", "how_it_was_run": "(§3)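 Primary screen at 5-HT2C in transiently co-transfected HEK293T (receptor plus NFAT-RE luciferase plasmids, 50,000 cells/well). Compounds tested in triplicate at a final 10 µM in HEPES-buffered HBSS pH 7.4 and incubated 6-12 h. Luminescence read within 5 min of Bright-Glo (1 mg/ml final). Signal normalized to the 5-HT maximal response.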"}, "[8]": {"biological_target": "T1, 5-hydroxytryptamine receptor 2C (Homo sapiens)", "assay": "Positive allosteric modulation of 5HT2C receptor (unknown origin) expressed in HEK293 cells co-expressing NFAT-RE assessed as increase in serotonin-induced reponse at 10 uM after 6 to 12 hrs by Bright-Glo luciferase reporter gene assay relative to serotonin", "assay_type": "cell-based", "how_it_was_run": "as §1"}, "[9]": {"biological_target": "T3, 5-hydroxytryptamine receptor 2B", "assay": "Positive allosteric modulation of 5HT2B receptor (unknown origin) expressed in HEK293 cells co-expressing NFAT-RE assessed as increase in serotonin-induced reponse after 6 to 12 hrs by Bright-Glo luciferase reporter gene assay", "assay_type": "cell-based", "how_it_was_run": "as §1"}, "[10]": {"biological_target": "T1, 5-hydroxytryptamine receptor 2C (Homo sapiens)", "assay": "Agonist activity at 5HT2C receptor (unknown origin) expressed in HEK293 cells co-expressing NFAT-RE at 10 uM after 6 to 12 hrs by Bright-Glo luciferase reporter gene assay relative to control", "assay_type": "cell-based", "how_it_was_run": "as §3"}, "[11]": {"biological_target": "T3, 5-hydroxytryptamine receptor 2B", "assay": "Negative allosteric modulation of 5HT2B receptor (unknown origin) expressed in HEK293 cells co-expressing NFAT-RE assessed as reduction in serotonin-induced reponse after 6 to 12 hrs by Bright-Glo luciferase reporter gene assay", "assay_type": "cell-based", "how_it_was_run": "as §1"}, "[12]": {"biological_target": "T1, 5-hydroxytryptamine receptor 2C (Homo sapiens)", "assay": "Agonist activity at 5HT2C receptor (unknown origin) expressed in HEK293 cells co-expressing NFAT-RE after 6 to 12 hrs by Bright-Glo luciferase reporter gene assay", "assay_type": "cell-based", "how_it_was_run": "as §2"}, "[13]": {"biological_target": "T1, 5-hydroxytryptamine receptor 2C (Homo sapiens)", "assay": "Positive allosteric modulation of 5HT2C receptor (unknown origin) expressed in HEK293 cells co-expressing NFAT-RE assessed as increase in serotonin-induced reponse at 100 nM after 6 to 12 hrs by Bright-Glo luciferase reporter gene assay relative to serotonin", "assay_type": "cell-based", "how_it_was_run": "as §1"}, "[14]": {"biological_target": "T2, 5-hydroxytryptamine receptor 2A", "assay": "Positive allosteric modulation of 5HT2A receptor (unknown origin) expressed in HEK293 cells co-expressing NFAT-RE assessed as increase in serotonin-induced reponse after 6 to 12 hrs by Bright-Glo luciferase reporter gene assay", "assay_type": "cell-based", "how_it_was_run": "as §1"}, "[15]": {"biological_target": "T4, 5-hydroxytryptamine receptor 2C (Homo sapiens, UniProt P28335)", "T4 sequence (P28335 whole entry)": "T1 sequence (whole entry)", "assay": "Positive allosteric modulation of 5HT2C receptor (unknown origin) expressed in HEK293 cells co-expressing NFAT-RE assessed as increase in serotonin-induced reponse after 6 to 12 hrs by Bright-Glo luciferase reporter gene assay", "assay_type": "cell-based", "how_it_was_run": "as §1"}}, "note": "The source made the active and inactive calls. No cut-off for these calls is given here."}
{"smiles": "O=C(c1ccc(N2CCN(Cc3ccccc3)CC2)cc1)C1CC1", "values": [{"measurement": "Emax", "setting": "[1]", "result": "139 to 146", "unit": "%"}, {"measurement": "Emax", "setting": "[2]", "result": 124, "unit": "%"}, {"measurement": "Emax at 1 µM", "setting": "5HT2A receptor", "result": 99, "unit": "%"}, {"measurement": "Activity", "setting": "[3]", "result": "Not Active"}, {"measurement": "Activity", "setting": "Rattus norvegicus [4]", "result": "inactive"}, {"measurement": "Emax at 1 µM", "setting": "5HT2B receptor", "result": 118, "unit": "%"}, {"measurement": "Activity", "setting": "Rattus norvegicus [5]", "result": "Active"}, {"measurement": "Activity", "setting": "[6]", "result": "Not Active"}, {"measurement": "Activity", "setting": "[7]", "result": "inactive"}, {"measurement": "Emax", "setting": "[8]", "result": 149, "unit": "%"}, {"measurement": "EC50", "setting": "[9]", "result": 11.7, "unit": "nM"}, {"measurement": "fold change (FC)", "setting": "[10]", "result": 2}, {"measurement": "Activity", "setting": "[11]", "result": "Dose-dependent effect"}, {"measurement": "Activity", "setting": "[12]", "result": "inactive"}, {"measurement": "Activity", "setting": "[13]", "result": "Active"}, {"measurement": "EC50", "setting": "[14]", "result": 38, "unit": "nM"}, {"measurement": "EC50", "setting": "[15]", "result": 5.01, "unit": "nM"}]}
